SR-BI uptake up: activators of SR-BI mediated HDL lipid uptake. CHO ldlA[mSR-BI] cells, DiI-HDL uptake fluorescence, 3 h; 100 = double the neutral-control signal. activation, % at 12.5 µM. 320,000 compounds, 0.096% hits. AID 504775;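 active = mean replicate activation of at least 60% and every replicate at or above 60%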;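 also: 0% = median plate neutral-control signal and 100% = twice that signal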
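Material: SR-BI-overexpressing, LDLR-lacking CHO cells | Dosing: Single compound concentration, delivered by pin transfer | Probe or stimulus: Labelled HDL, 10 µg/mL | Signal: Bottom-read cell fluorescence after medium removal, ex 550/em 595 nm | Schedule: 3 h, 37 °C | Evaluation: HDL uptake via cellular fluorescence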
SR-BI HDL uptake: inhibitors of mouse SR-BI mediated HDL lipid uptake; Q61009; ldlA[mSR-BI] CHO cells, DiI-HDL uptake fluorescence, 3 h; inhibition, % at 12.5 µM; 320,000 compounds, 0.96% hits;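 active = mean replicate inhibition of at least 70% and a set share of replicates each scoring 70 or more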;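 also: 0% = median of neutral control wells and 100% = median of positive control wells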
AHR activator: activators of human aryl hydrocarbon receptor | P35869 | AHR-responsive luciferase reporter cells, luminescence | activation, % at 5 µM | 320,000 compounds, 2.5% hits | AID 2796; in the data active = activation above about 47%;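 also: 0% = vehicle wells and 100% = reference agonist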
GAA850 FXN act: activators of GAA850 frataxin (FXN) promoter. AID 540364. 360,000 compounds, 0.56% hits. activation, % at 6 µM. HEK293 lucGAA850 FXN promoter luciferase reporter, 24 h; percent of 10 µM SAHA response;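 active = activation above the average of all compounds screened plus 3 SD, cutoff fixed separately per campaign, cut at about 7.5% in these data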;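 also: 0% = DMSO wells and 100% = 10 µM SAHA wells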
JMJD2C inh: blocks human GASC-1 demethylase activity; 330,000 compounds, 0.069% hits; inhibition, % at 2.35 µM; AID 2099; GST-JMJD2C(1-420) H3K9me3 demethylation, DELFIA europium;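 active = more than half of a compound's replicate wells show inhibition beyond 50%, single wells judged on their own value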;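 also: signal counts dimethyl H3K9 product captured on neutravidin plate; 0% = median of DMSO wells and 100% = 0.3 times that DMSO median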
Target sequence (Q9H3R0 1-420 limits assumed): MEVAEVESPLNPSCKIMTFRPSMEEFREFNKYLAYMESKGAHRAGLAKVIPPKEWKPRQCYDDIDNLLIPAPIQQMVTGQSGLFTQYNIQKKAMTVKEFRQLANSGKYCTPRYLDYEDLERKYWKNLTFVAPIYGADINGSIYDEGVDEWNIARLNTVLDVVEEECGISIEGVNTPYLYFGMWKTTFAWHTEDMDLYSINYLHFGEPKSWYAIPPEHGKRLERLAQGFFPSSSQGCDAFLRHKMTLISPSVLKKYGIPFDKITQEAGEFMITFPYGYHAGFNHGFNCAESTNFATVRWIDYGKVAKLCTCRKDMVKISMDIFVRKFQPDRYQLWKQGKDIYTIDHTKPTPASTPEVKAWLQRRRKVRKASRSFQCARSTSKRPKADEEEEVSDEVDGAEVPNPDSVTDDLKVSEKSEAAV
* hit, by the source's call; i = inactive; . = no result shown. Only some compounds are listed: those with a hit (about 3.7% of all), similar ones and a draw of the others.

SMILES	SR-BI uptake up	SR-BI HDL uptake	AHR activator	GAA850 FXN act	JMJD2C inh
Cc1ccc2ccccc2c1C(O)c1ncc(-c2ccc(Cl)cc2)[nH]1 (stereo not drawn)	.	.	.	-3.1	.
Nc1ccc2c(c1)Nc1ccccc1CC2	9.1	-9.1	49.8*	1.3	-0.8
CC(C)c1ccc(/C=N\NC(=O)c2ccc(Cn3cccn3)o2)cc1	-5.7	5.7	22.5	5.9	4.5
CCC(=O)N1COC[C@@H]1Cc1ccccc1	16.4	-16.4	0.4	-0.5	-5.2
O=C(N/N=C/c1ccc2c(c1)OCO2)c1cccs1	2.1	-2.1	96.8*	6.8	3.4
Cc1cccc2cc3c(N)c(C#N)sc3nc12	-18.8	18.8	-6.6	-0.6	-2.9
Nc1nc(SCC(=O)c2ccc(Br)s2)n[nH]1	640.8*	i	1.7	1.6	-10.7
COc1ccc(N2CCN(C(=O)Cc3csc(NC(=O)Nc4ccccc4OC)n3)CC2)cc1	-80.3	80.3*	19.8	-4.1	-38.3
Cc1ccc(O)c(-c2cc(-c3cccc(Br)c3)n[nH]2)c1	-68.1	68.1	69.9*	1.1	-0.5
Cn1nc(C(F)(F)F)c2cc(C(=O)Nc3ccc(F)cc3)sc21	-75.7	75.7*	-0.5	0.5	-2.0
N/C(=N\OC(=O)c1cccc2ccccc12)c1ccccn1	-3.8	3.8	61.2*	1.2	8.3
CCCCCCCn1c(=O)c(C(=O)OC)c(N)c2ccccc21	16.0	-16.0	9.9	-0.3	12.5
CCOC(=O)c1ccc(NC(=O)COc2ccccc2CNCCc2ccccc2)cc1	3.9	-3.9	50.0*	-4.2	-0.5
Cc1cc(OCC(=O)N2CCN(c3ccccn3)CC2)c(C)cc1Br	.	-11.6	54.4*	2.3	-6.1
O=C(CCS(=O)(=O)c1ccccc1)Nc1nc(-c2ccccn2)cs1	19.9	-19.9	54.0*	-1.9	2.5
COc1ccc([N+](=O)[O-])cc1NC(=S)NC(C)=O	-49.4	49.4	12.6	-1.0	9.9
Cc1nc(C(F)(F)F)ccc1C(=O)NCC(O)c1ccccc1 (stereo not drawn)	6.3	-6.3	70.7*	2.1	-8.6
CCCN(CCC)C1=CC(=[N+]2CCCC2)CC(C)(C)C1	83.5*	-83.5	0.8	-6.9	-2.8
O=C(Nc1ccc(F)cc1)Nc1csc2ccccc12	.	.	74.8*	-0.3	-1.3
CCOc1ccccc1NC(=O)NNC(=O)c1ccc2ccccc2c1	-14.9	14.9	49.1*	-0.2	-12.2
O=C(Nc1cc(F)ccc1F)C1CCCN1S(=O)(=O)c1cccc2nsnc12 (stereo not drawn)	19.2	-19.2	0.8	2.1	5.6
O=C(N[C@@H]1C/C=C\C[C@H](CC(=O)N(CCO)Cc2ccccc2)C(=O)N[C@@H](Cc2ccccc2)COC1=O)OCC1c2ccccc2-c2ccccc21	-45.8	45.8	0.8	-3.5	12.2
COc1ccc(C(=O)Nc2cccc(NC(=O)c3ccc(OC)c(OC)c3)n2)cc1OC	-81.4	81.4*	14.4	-6.2	2.0
NC(=O)c1cc([N+](=O)[O-])ccc1NCc1cccnc1	12.7	-12.7	15.5	6.3	15.0
CCN1C(=S)N[C@@H](CCc2ccccc2)C(C(=O)OC)=C1C	15.2	-15.2	53.0*	1.5	-14.4
SMILES	SR-BI uptake up	SR-BI HDL uptake	AHR activator	GAA850 FXN act	JMJD2C inh
CCc1cccc(C)c1NC(=O)CSc1nnc(CCCOc2ccc(Cl)cc2Cl)n1C	-75.4	75.4*	0.8	-1.0	-6.3
Clc1ccc(-c2nc3nc4ccccc4nc3n2Cc2ccco2)cc1	-19.6	19.6	52.6*	0.6	-2.5
CCc1nnc(NC(=O)c2cc(-c3ccncc3)nc3ccccc23)s1	.	.	61.8*	0.4	-4.3
O=C(Nc1ccc(Br)cn1)c1cccc2ccccc12	.	.	70.0*	-2.8	0.6
CCCN(CCC)CCNC(=O)CN1C(=O)COc2ccc(S(=O)(=O)N3CCOCC3)cc21	2.1	-2.1	-2.4	-0.5	-15.7
COc1cc(CNn2c(C)n[nH]c2=S)cc(Cl)c1OCc1ccccc1	-28.7	28.7	-1.1	-0.9	-3.1
CCC(C)Sc1ccc(-c2nc3cc(C)ccn3c2NC2CCCCC2)cc1 (stereo not drawn)	-80.5	80.5*	-5.2	4.6	.
COc1cc(CN2C[C@@H](CO)O[C@@H](n3cnc4c(NCCCO)ncnc43)C2)cc(OC)c1OC	.	.	.	0.0	.
O=c1c(O)c(-c2ccc3c(c2)OCO3)oc2ccccc12	-24.4	24.4	69.3*	2.8	5.8
Cc1cccc(Nc2n[nH]c(=S)s2)c1C	9.1	-9.1	-2.3	2.2	13.5
Oc1ccc(C[C@@H]2CNCCN2CCCCC2CCCCC2)cc1	14.8	-14.8	-4.5	0.4	106.3
S=c1[nH]c(-c2ccccc2)cn1/N=C/c1cccc2ccccc12	41.8	-41.8	99.0*	-0.8	-6.0
CC(C)(C)c1cc(C(=O)N/N=C/c2ccc(F)cc2)n(-c2ccccc2)n1	-58.5	58.5	1.9	1.4	-1.4
O=C1CC(N2CCN(c3ccccn3)CC2)C(=O)N1CC(c1ccccc1)c1ccccc1 (stereo not drawn)	-15.7	15.7	-0.5	0.8	-2.2
CCNc1ccc(C(=O)OCC)cc1NC(=O)c1cccc(N(C)C)c1	-85.5	85.6*	11.2	0.1	3.6
COc1ccc(C(=O)Nc2ccc(Cn3ccnc3)cc2)cc1OC	-39.2	39.2	50.9*	0.5	-11.5
Cc1nc(N2CCOCC2)nc2c1CCC2	19.8	-19.8	-1.4	1.5	-3.7
CN(C)c1ccc(N=Cc2nc(-c3ccccc3)oc2OC(=O)c2cccc(Cl)c2)cc1	-39.4	39.3	60.3*	5.5	22.4
CCN(CC)c1ccc(/C=C2\SC(=O)N(C(C)C)C2=O)o1	.	.	-1.0	14.1*	7.8
Cc1cc(C)c(NC(=O)CNC(=O)c2ccc3ncsc3c2)c(C)c1	-13.7	13.7	-1.8	0.1	4.6
COc1ccc(-c2nc(C(F)(F)F)c(OC)o2)cc1OC	-7.5	7.5	-2.0	2.0	5.8
O=C(NCCCNC(=O)c1ccccn1)c1ccc(Br)cc1	-13.6	13.6	2.7	0.1	-24.0
CCc1cccc(NC(=O)CCNS(=O)(=O)c2ccc3c(c2)oc(=O)n3C)c1	.	42.9	2.7	1.1	-2.8
Cc1cc(C)cc(-n2c(SCC(=O)NCc3ccco3)nc3ccccc3c2=O)c1	-2.6	2.6	-1.6	7.3	6.3
CC(C)(C)C1CCc2c(sc(NC(=O)C3CCCO3)c2C(N)=O)C1 (stereo not drawn)	-78.4	78.4*	-8.2	1.4	-6.9
Cc1c(Cl)cccc1NC(=O)c1cc(-c2ccccc2O)n[nH]1	-9.7	9.7	-8.4	2.5	10.8
CN1CCN(c2ccccc2NC(=O)c2ccc(-c3ccc(Br)cc3)o2)CC1	-10.0	10.0	12.9	-4.3	5.4
CCOC(=O)c1cccc(NC(=O)CCS(=O)(=O)c2cccc3nsnc23)c1	-23.0	23.0	13.2	-3.3	-5.5
